Experimental data taken from ChEMBL document CHEMBL3596194, “Design, synthesis and biological evaluation of bivalent benzoxazolone and benzothiazolone ligands as potential anti-inflammatory/analgesic agents” (Bioorg Med Chem, 2015).
Calls of active or inactive are those of the source. The rule behind the calls is not given here.

Columns and labels:
[1] = biological target: T1, Nitric oxide synthase, inducible (Mus musculus) (UniProt P29477); assay: Antiinflammatory activity in mouse RAW264.7 cells assessed as inhibition of LPS-induced iNOS activity up to 25 ug/ml incubated for 30 mins prior to LPS challenge measured after 24 hrs by Griess assay; type: cell-based
T1 sequence (whole entry): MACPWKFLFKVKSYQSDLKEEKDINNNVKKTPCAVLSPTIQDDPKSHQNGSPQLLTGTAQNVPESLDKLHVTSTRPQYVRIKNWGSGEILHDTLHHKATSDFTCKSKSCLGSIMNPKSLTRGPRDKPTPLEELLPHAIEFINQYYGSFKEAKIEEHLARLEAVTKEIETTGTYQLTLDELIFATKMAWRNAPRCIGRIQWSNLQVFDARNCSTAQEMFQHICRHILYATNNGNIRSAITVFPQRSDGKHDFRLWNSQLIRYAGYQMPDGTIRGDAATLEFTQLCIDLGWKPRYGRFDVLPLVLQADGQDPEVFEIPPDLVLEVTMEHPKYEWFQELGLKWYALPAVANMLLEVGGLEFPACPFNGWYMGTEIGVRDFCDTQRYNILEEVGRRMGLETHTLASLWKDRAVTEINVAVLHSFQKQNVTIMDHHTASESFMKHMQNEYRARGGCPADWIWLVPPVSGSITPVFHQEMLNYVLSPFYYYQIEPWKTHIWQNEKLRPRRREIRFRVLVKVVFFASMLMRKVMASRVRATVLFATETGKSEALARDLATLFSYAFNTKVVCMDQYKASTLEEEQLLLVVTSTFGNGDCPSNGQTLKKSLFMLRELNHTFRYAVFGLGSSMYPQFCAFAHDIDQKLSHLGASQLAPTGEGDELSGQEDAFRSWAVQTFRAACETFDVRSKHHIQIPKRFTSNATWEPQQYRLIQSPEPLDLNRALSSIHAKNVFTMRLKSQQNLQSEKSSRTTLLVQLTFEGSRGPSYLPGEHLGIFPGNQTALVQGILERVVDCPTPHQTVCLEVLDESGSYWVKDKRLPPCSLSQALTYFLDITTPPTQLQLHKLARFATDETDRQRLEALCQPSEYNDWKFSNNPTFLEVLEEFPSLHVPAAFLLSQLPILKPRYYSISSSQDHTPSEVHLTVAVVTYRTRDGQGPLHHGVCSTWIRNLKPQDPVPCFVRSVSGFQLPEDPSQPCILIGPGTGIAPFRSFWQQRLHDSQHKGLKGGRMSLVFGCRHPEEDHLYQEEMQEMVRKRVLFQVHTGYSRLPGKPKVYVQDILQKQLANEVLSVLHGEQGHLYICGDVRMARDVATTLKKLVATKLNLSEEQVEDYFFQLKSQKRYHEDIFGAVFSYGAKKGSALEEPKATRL
Procedure, shortened: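 RAW264.7 macrophages seeded at 50,000 cells/well and grown 24 h to ≥75% confluency. Compounds in serum-free medium added 30 min before LPS (5 μg/mL), then 24 h incubation. Nitrite in the supernatant measured with Griess reagent.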

[2] = Antiinflammatory activity in human SW1353 cells assessed as inhibition of PMA-induced NF-kappaB activity incubated for 30 mins prior to PMA challenge measured after 8 hrs by luciferase reporter gene assay; type: cell-based
Procedure, shortened: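 SW1353 cells in DMEM/F12 with 10% FBS, electroporated with NF-κB luciferase plasmid (160 V, one 70-ms pulse), plated at 1.25 × 10⁵ cells/well. After 24 h, graded compound concentrations added 30 min before PMA 70 ng/mL, then 8 h incubation. Luciferase read-out, % inhibition versus vehicle, IC50 from dose curves. Sp-1 reporter served as nonspecific control.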

[3] = Cytotoxicity against pig LLC-PK11 cells up to 25 ug/ml after 48 hrs by neutral red assay relative to control; type: cell-based, Sus scrofa; conditions: llc-pk11, 48 h
Procedure, shortened: (§1)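 Cells grown in RPMI-1640 with 10% bovine calf serum and amikacin at 37 °C, 5% CO2. Seeded at 25,000 cells/well and grown 24 h, then exposed 48 h to samples diluted in serum-free medium. Viability by Neutral Red; % decrease vs vehicle; IC50 from dose curves. Triplicate runs, mean reported; doxorubicin as positive control.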

Vero [4] = assay: Cytotoxicity against African green monkey Vero cells up to 25 ug/ml after 48 hrs by neutral red assay relative to control; type: cell-based; conditions: chlorocebus sabaeus; procedure, shortened: as §1
SK-OV-3 [5] = assay: Cytotoxicity against human SKOV3 cells up to 25 ug/ml after 48 hrs by neutral red assay relative to control; type: cell-based; conditions: sk-ov-3, 48 h; procedure, shortened: as §1
BT-549 [6] = assay: Cytotoxicity against human BT549 cells up to 25 ug/ml after 48 hrs by neutral red assay relative to control; type: cell-based; conditions: bt-549, 48 h; procedure, shortened: as §1
KB [7] = assay: Cytotoxicity against human KB cells up to 25 ug/ml after 48 hrs by neutral red assay relative to control; type: cell-based; procedure, shortened: as §1
SK-MEL [8] = assay: Cytotoxicity against human SK-MEL cells up to 25 ug/ml after 48 hrs by neutral red assay relative to control; type: cell-based; procedure, shortened: as §1
SW1353 = assay: Antiinflammatory activity in human SW1353 cells assessed as inhibition of PMA-induced NF-kappaB activity up to 25 ug/ml incubated for 30 mins prior to PMA challenge measured after 8 hrs by luciferase reporter gene assay; type: cell-based
Procedure, shortened: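 SW1353 chondrosarcoma cells grown in DMEM/F12 with 10% FBS at 37 °C, 5% CO2. Cells electroporated with an NF-κB luciferase plasmid (50 μg/mL, 160 V, one 70-ms pulse) and plated at 1.25 × 10⁵ cells/well. After 24 h, compound was added 30 min before PMA (70 ng/mL), then 8 h incubation. Luciferase read-out as % inhibition vs vehicle; IC50 from dose curves. Sp-1 served as a counter-screen.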

[9] = Cytotoxicity against pig LLC-PK11 cells after 48 hrs by neutral red assay relative to control; type: cell-based; conditions: Sus scrofa, LLC-PK11, 48 h
Procedure, shortened: (§2)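 Cells grown in RPMI-1640 with 10% bovine calf serum and amikacin at 37°C, 5% CO₂. Seeded 25,000 cells/well, grown 24 h, then exposed to compounds diluted in serum-free medium for 48 h. Viability by Neutral Red uptake, % decrease versus vehicle control. IC50 from dose curves, triplicate means. Doxorubicin positive control.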

SK-OV-3 [10] = assay: Cytotoxicity against human SKOV3 cells after 48 hrs by neutral red assay relative to control; type: cell-based; conditions: SK-OV-3, 48 h; procedure, shortened: as §2
BT-549 [11] = assay: Cytotoxicity against human BT549 cells after 48 hrs by neutral red assay relative to control; type: cell-based; conditions: BT-549, 48 h; procedure, shortened: as §2
SK-MEL [12] = assay: Cytotoxicity against human SK-MEL cells after 48 hrs by neutral red assay relative to control; type: cell-based; procedure, shortened: as §2
KB [13] = assay: Cytotoxicity against human KB cells after 48 hrs by neutral red assay relative to control; type: cell-based; procedure, shortened: as §2
Vero [14] = assay: Cytotoxicity against African green monkey Vero cells after 48 hrs by neutral red assay relative to control; type: cell-based; conditions: chlorocebus sabaeus; procedure, shortened: as §2

SMILES | inhibition [1] | IC50 [2] [µM] | Activity [3] | Activity (Vero [4]) | Activity (SK-OV-3 [5]) | Activity (BT-549 [6]) | Activity (KB [7]) | Activity (SK-MEL [8]) | inhibition (SW1353) | IC50 [9] [µM] | IC50 (SK-OV-3 [10]) [µM] | IC50 (BT-549 [11]) [µM] | IC50 (SK-MEL [12]) [µM] | IC50 (KB [13]) [µM] | IC50 (Vero [14]) [µM]
O=c1oc2ccccc2n1CCCN1CCN(CCCn2c(=O)oc3ccccc32)CC1 | inactive | 4.91 | Non-toxic | Non-toxic | Non-toxic | Non-toxic | Non-toxic | Non-toxic |  |  |  |  |  |  | 
O=c1sc2ccccc2n1CCCN1CCN(CCn2c(=O)sc3ccccc32)CC1 | inactive |  |  | Non-toxic | Non-toxic | Non-toxic | Non-toxic | Non-toxic | inactive | 24.1 |  |  |  |  | 
O=c1sc2ccccc2n1CCCCCN1CCN(CCCCCn2c(=O)sc3ccccc32)CC1 |  |  | Non-toxic | Non-toxic |  |  | Non-toxic |  |  |  | 25 | 19.3 | 19.8 |  | 
O=c1oc2ccccc2n1CCCCN1CCN(CCn2c(=O)oc3ccccc32)CC1 | inactive |  | Non-toxic | Non-toxic | Non-toxic | Non-toxic | Non-toxic | Non-toxic | inactive |  |  |  |  |  | 
O=c1sc2ccccc2n1CCCCCCN1CCN(CCCCn2c(=O)sc3ccccc32)CC1 |  | 0.83 | Non-toxic | Non-toxic | Non-toxic |  |  |  |  |  |  | 21.3 | 14.5 | 19.5 | 
O=c1sc2ccccc2n1CCCCN1CCN(CCn2c(=O)sc3ccccc32)CC1 | inactive |  | Non-toxic | Non-toxic | Non-toxic | Non-toxic | Non-toxic | Non-toxic | inactive |  |  |  |  |  | 
O=c1sc2ccccc2n1CCN1CCN(CCn2c(=O)sc3ccccc32)CC1 | inactive |  | Non-toxic | Non-toxic | Non-toxic | Non-toxic | Non-toxic | Non-toxic | inactive |  |  |  |  |  | 
O=c1oc2ccccc2n1CCN1CCN(CCn2c(=O)oc3ccccc32)CC1 | inactive |  | Non-toxic | Non-toxic | Non-toxic | Non-toxic | Non-toxic | Non-toxic | inactive |  |  |  |  |  | 
O=c1oc2ccccc2n1CCCCCN1CCN(CCCCn2c(=O)oc3ccccc32)CC1 |  |  | Non-toxic |  | Non-toxic | Non-toxic | Non-toxic | Non-toxic | inactive |  |  |  |  |  | 17.6
